NOD2-RIPK2 inh – inhibitors of human NOD2-RIPK2 interaction | CHO BLA complementation NOD2-RIPK2, CCF4 ratio | inhibition, % at 4.98 µM | 0.38% of 360,000 active; in the data active = inhibition above about 21%;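 note: 0% = vehicle only and 100% = reference blocker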
Target sequence (O43353 whole entry, looked up): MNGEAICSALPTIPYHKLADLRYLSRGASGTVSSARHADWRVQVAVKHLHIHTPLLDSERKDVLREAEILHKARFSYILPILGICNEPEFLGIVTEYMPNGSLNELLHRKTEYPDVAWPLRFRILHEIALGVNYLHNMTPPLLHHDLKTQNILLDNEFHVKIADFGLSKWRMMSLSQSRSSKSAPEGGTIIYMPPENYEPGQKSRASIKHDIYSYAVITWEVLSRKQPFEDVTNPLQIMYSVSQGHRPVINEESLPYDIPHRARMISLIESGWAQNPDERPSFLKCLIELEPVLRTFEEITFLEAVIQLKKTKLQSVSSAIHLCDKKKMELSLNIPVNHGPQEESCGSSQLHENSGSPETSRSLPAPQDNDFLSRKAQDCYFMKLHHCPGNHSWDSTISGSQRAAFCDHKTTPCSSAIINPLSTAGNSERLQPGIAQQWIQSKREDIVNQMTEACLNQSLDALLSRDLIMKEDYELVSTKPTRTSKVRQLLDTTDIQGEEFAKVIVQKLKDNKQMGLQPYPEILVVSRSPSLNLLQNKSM
SR-BI uptake up – activators of SR-BI mediated HDL lipid uptake | CHO ldlA[mSR-BI] cells, DiI-HDL uptake fluorescence, 3 h; 100 = double the neutral-control signal | activation, % at 12.5 µM | 0.096% of 320,000 active | AID 504775;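 active = mean replicate activation of at least 60% and every replicate at or above 60%; inconclusive = mean or all-replicate condition met, but not both; inactive = mean below 60% and not all replicates reaching 60%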;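 note: 0% = median plate neutral-control signal and 100% = twice that signal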
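Assay system: LDL receptor-deficient CHO ldlA cells overexpressing murine SR-BI / Medium: BSA-supplemented, HEPES-buffered Ham's F12, pH 7.4 / Probe or stimulus: DiI-labelled HDL at 10 µg/mL final / Timing: compound with DiI-HDL co-incubation, 3 h at 37 °C / Technique: bottom-read cell fluorescence after medium removal, ex 550/em 595 nm / Measure: HDL uptake via cellular fluorescence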
TLR4 MyD88 comp – inhibitors of human TLR4-MyD88 binding; O00206+Q99836; HeLa CL3-4 TLR4/MyD88 BLA complementation, FRET ratio; inhibition, % at 8.4 µM; 0.18% of 200,000 active; in the data active = inhibition above about 25%;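 note: 0% = vehicle and 100% = reference inhibitor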
SR-BI DiI inh – blocks mouse SR-BI lipid uptake from DiI-HDL; Q61009; ldlA[mSR-BI] CHO cells, DiI-HDL uptake fluorescence, 3 h; inhibition, % at 12.5 µM; 0.96% of 320,000 active; AID 488896;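 active = mean replicate inhibition of at least 70% and a set share of replicates each scoring 70 or more; inconclusive = meets just one of the two criteria; inactive = fails both criteria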;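 note: 0% = median of neutral control wells and 100% = median of positive control wells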
TLR9-MyD88 block – inhibitors of human TLR9-MyD88 binding; Q9NR96+Q99836; AID 504734; 0.21% of 340,000 active; inhibition, % at 4.98 µM; CHO BLA complementation TLR9-MyD88, CCF4 FRET ratio;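 active = inhibition above the mean over all tested compounds plus 3 SD, cut at about 21% in these data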;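 note: 0% = DMSO only wells and 100% = clavulanate BLA inhibitor control wells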
Hep lipid drop – hepatic lipid droplet formation modulation | AID 1656 | 0.4% of 240,000 active | inhibition, % at 6.5 µM | AML12 mouse hepatocytes, oleate lipid droplets, BODIPY imaging;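 active = lipid droplet intensity inhibited by at least 50%, with more than 500 cells counted; inconclusive = wells with under 300 cells, treated as cytotoxic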
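Test system: AML12 mouse liver cells; schedule: overnight exposure; technique: high-content imaging of BODIPY-stained droplets and DAPI nuclei; read-out: % inhibition of corrected integrated BODIPY droplet signal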
NOD2-RIPK2 conf – confirmation of human NOD2-RIPK2 interaction inhibitors | shares compounds with NOD2-RIPK2 inh | CHO cells, NOD2-RIPK2 BLA complementation, CCF4 FRET | inhibition, % at 4.98 µM | 70% of 1,200 active | AID 624370;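 active = mean inhibition across replicates above a set limit taken from the earlier primary screen, cut at about 21% in these data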;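 note: 0% = DMSO-only wells and the high end = clavulanate BLA-blocked wells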
NOD2 BLA counter – counter-screen for NOD2-RIPK2 interaction inhibitors: BLA reporter; shares compounds with NOD2-RIPK2 inh; CHO BLA reporter, CCF4 FRET ratio, counterscreen; inhibition, % at 4.98 µM; 57% of 1,200 active; AID 624371;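 active = mean inhibition above the low-control mean inhibition plus three low-control SD, cut at about 11% in these data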;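 note: 0% = DMSO only wells and 100% = clavulanate high control wells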
* hit, by the source's call; ? = inconclusive; nt = no result shown. Shown are actives, neighbours in structure and some others; about 1.6% of the full set was active somewhere.

SMILES	NOD2-RIPK2 inh	SR-BI uptake up	TLR4 MyD88 comp	SR-BI DiI inh	TLR9-MyD88 block	Hep lipid drop	NOD2-RIPK2 conf	NOD2 BLA counter
Cc1ccccc1CS(=O)(=O)c1nnc([C@H](CC(C)C)NC(=O)OC(C)(C)C)o1	25.5*	0.8	10.9	-0.8	-0.1	nt	42.4*	-4.8
O=C(CCN=C1NS(=O)(=O)c2ccccc21)NCc1ccccc1F	2.4	16.4	nt	-16.4	-11.1	nt	nt	nt
O=C(CN1CCC(C(=O)c2ccc3c(c2)OCCO3)CC1)Nc1ccccc1C(F)(F)F	-4.3	nt	nt	nt	-6.8	-17.5	nt	nt
CN(C)CC(C(=O)c1ccccc1)c1ccccc1 (stereo unspecified)	23.2*	16.7	23.0	-16.7	-2.9	-7.3	12.8	-1.9
CCOc1ccccc1C=NNC(=O)C(=O)NN=Cc1ccccc1OCC	24.1*	-24.8	nt	24.8	-4.6	nt	-10.2	-8.9
CC(=O)Oc1ccccc1C(=O)C=Cc1cccc([N+](=O)[O-])c1	60.1*	-8.6	nt	8.6	7.4	nt	71.4*	-4.5
O=c1oc2ccccc2cc1-c1nnc(NCc2ccco2)s1	35.2*	-9.7	21.0	9.7	13.7	-7.9	35.8*	41.0*
COc1ccc(-c2c(C)cc3oc(=O)cc(-c4ccccc4)c3c2C)cc1	-4.3	-62.3	nt	62.2	-13.2	nt	nt	nt
O=C(NC1CCCCC1)C(c1cccc2ccccc12)n1c(=O)c(-c2cc3ccccc3[nH]2)nc2ccccc21 (stereo unspecified)	38.5*	nt	nt	nt	nt	nt	34.2*	62.3*
Cc1[nH]c(=S)c(C#N)c2c1CCCC2	27.2*	-27.7	-9.9	27.7	1.7	13.1	-9.0	-5.8
Cc1onc(-c2ccccc2)c1C(=O)NCC(=O)Nc1cc(Cl)ccc1Cl	4.2	-33.9	nt	33.9	-0.5	nt	nt	nt
CC(C)[C@H](NC(=O)OC(C)(C)C)c1nnc(S(=O)(=O)Cc2c(F)cccc2Cl)o1	68.6*	22.4	nt	-22.4	15.7	1.8	69.7*	9.6
COc1ccc(-c2c(C#Cc3ccsc3)c3cc(-c4ccc5cc[nH]c5c4)ccc3n2C)cc1	-9.0	-34.9	nt	37.3	1.8	nt	nt	nt
CC(=O)Nc1sc(N/N=C\c2ccco2)nc1-c1cccs1	-18.8	6.5	-11.8	-6.5	-3.6	-13.8	nt	nt
C=CC(=O)N1C/C(=C/c2ccc(F)cc2)C(=O)/C(=C\c2ccc(F)cc2)C1	54.1*	-8.1	nt	8.1	16.0	nt	64.0*	9.1
COc1ccccc1N(C(=O)c1snc(C(N)=O)c1N)C(C(=O)NC1CCCC1)c1ccc(N(C)C)cc1 (stereo unspecified)	4.5	nt	nt	nt	-10.5	-6.5	nt	nt
O=C(Nc1cc(Br)ccc1O)C1CC(c2c(F)cccc2Cl)=NO1 (stereo unspecified)	21.7*	1.0	nt	-1.0	1.9	-4.9	0.1	-3.1
O=C(COc1ccccc1)N[C@@H]1c2ccccc2CC[C@@H]1O	1.8	-13.6	nt	13.7	-4.5	nt	nt	nt
CC[C@@H](C)[C@H](NC(=O)OC(C)(C)C)c1nnc(S(=O)(=O)Cc2cc(C)ccc2C)o1	59.2*	-8.3	10.6	8.3	-2.0	nt	52.5*	-4.2
Cc1ccc2nc(N(CCN(C)C)C(=O)/C=C/c3cccs3)sc2c1	22.4*	-23.5	-14.8	23.5	16.1	1.9	32.3*	25.2*
CC(=O)Nc1cccc(Nc2nc(-c3ccccc3)nc3ccccc23)c1	7.3	-57.4	0.8	57.4	4.1	2.7	nt	nt
COC(=O)[C@@]1(C)[C@H]2C(=O)N(Cc3ccccc3)C(=O)[C@H]2[C@H]2CN=C(SCC(=O)c3ccccc3)N21	1.5	-11.6	nt	11.6	4.5	nt	nt	nt
CCOc1ccccc1CNC(=O)C1CCN(S(=O)(=O)N2CCC(C)CC2)CC1	0.5	nt	nt	nt	-1.5	nt	nt	nt
C=C1C(=O)[C@]23C[C@H]1CCC2[C@@]1(C)C(C[C@@H]3O)[C@](C)(C(=O)OC)CC[C@@H]1O (stereo partly specified)	76.6*	nt	nt	nt	nt	nt	67.0*	9.8
Cc1cn2nc(N)c3ccccc3c2n1	37.0*	nt	-4.4	nt	0.9	nt	-3.8	1.9
SMILES	NOD2-RIPK2 inh	SR-BI uptake up	TLR4 MyD88 comp	SR-BI DiI inh	TLR9-MyD88 block	Hep lipid drop	NOD2-RIPK2 conf	NOD2 BLA counter
COc1ccc(CCN2CC(C(=O)NCc3cn(C)nc3C)CCC2=O)cc1 (stereo unspecified)	2.9	nt	nt	nt	-0.7	nt	nt	nt
COc1ccc(CCN2C(=O)C=CC2=O)cc1OC	43.1*	9.9	nt	-9.9	7.3	nt	50.9*	12.4*
COc1ccc(C2=NN(c3nc(-c4ccc(CNC(C)=O)cc4)cs3)C(c3ccco3)C2)cc1 (stereo unspecified)	1.4	nt	nt	nt	0.6	7.6	nt	nt
COCC(=O)Nc1nc2n(n1)C(c1ccccc1Cl)CC(c1ccc(OC)cc1)N2 (stereo unspecified)	7.2	-8.2	-7.1	8.2	9.8	-1.1	nt	nt
Cc1nn(-c2ccccc2)c(Cl)c1/C=N/Nc1nncc(=O)[nH]1	-2.8	14.7	nt	-14.7	0.1	6.9	nt	nt
CCN(CC)CCN(C)C(=O)c1[nH]c(C(F)(F)F)nc1-c1ccccc1	-11.3	nt	nt	nt	nt	nt	nt	nt
O=C(c1ccc(N2CCCC2)c([N+](=O)[O-])c1)N1CCN(S(=O)(=O)c2ccccc2)CC1	2.9	-10.7	nt	10.7	-4.1	nt	nt	nt
S=C(c1ccc(-c2ccccc2Cl)o1)N1CCOCC1	21.7*	-9.2	2.4	9.2	-3.4	4.7	6.5	-0.6
COc1ccc(NC(=O)C(c2ccccc2)n2c(=O)c(-c3cc4ccccc4[nH]3)nc3ccccc32)cc1 (stereo unspecified)	46.8*	nt	nt	nt	nt	nt	42.3*	65.2*
CN1C(=O)Cc2cc(S(=O)(=O)Nc3ccc(Cl)cc3)ccc21	-3.7	nt	nt	nt	-5.4	0.5	nt	nt
CCOc1ccc2nc3ccc4[nH]onc4c3c2c1	33.7*	-21.4	33.8*	21.4	16.7	nt	28.1*	37.4*
CCOC(=O)CS(=O)(=O)c1ccccc1	-10.7	13.0	9.5	-13.0	-6.0	nt	nt	nt
CCOC(=O)C1CCN(S(=O)(=O)c2cccc(-c3cn4cccc(C)c4n3)c2)CC1	-0.2	10.4	2.7	-10.4	-2.6	2.2	nt	nt
